In general, inhibition refers to the drop in the measured response relative to a control, in per cent. What is called Cmax is the peak of the concentration-time curve. What is called residual activity is the signal under treatment as a percentage of the control signal. Higher therefore signals a small loss of activity.

Molecules are shown by their SMILES. Calls of active or inactive are those of the source. The rule behind the calls is not given here.

The record followed here is ChEMBL document CHEMBL5696442, “Discovery of type II inhibitors of TGFβ-activated kinase 1 (TAK1) and mitogen-activated protein kinase kinase kinase kinase 2 (MAP4K2)” (J Med Chem, 2015).

For series [1], the system named is Epidermal growth factor receptor (Homo sapiens), P00533 [L858R,T790M]. Nature of the series: Inhibition of EGFR L858R/T790M mutant (unknown origin) at 1 uM by Ambit Kinomescan binding assay relative to control.
In series [2] the target is DNA-PK/Ku70/Ku85 (Homo sapiens) (UniProt P78527+P12956+P13010). Nature of the series: Inhibition of DNAPK ATP labeling site harbouring KGGSWIQEINVAEK in human A-375 cells at 0.05 uM by KiNativ Profiling analysis relative to control. The class given is cell-based.
Series [3] addresses Serine/threonine-protein kinase 16 (Homo sapiens) (UniProt O75716). In words: Inhibition of STK16 (unknown origin) at 1 uM by Ambit Kinomescan binding assay relative to control.
Series [4] deals with T1, Serine/threonine-protein kinase tousled-like 1 (Homo sapiens) (UniProt Q9UKI8).
T1 sequence (whole entry): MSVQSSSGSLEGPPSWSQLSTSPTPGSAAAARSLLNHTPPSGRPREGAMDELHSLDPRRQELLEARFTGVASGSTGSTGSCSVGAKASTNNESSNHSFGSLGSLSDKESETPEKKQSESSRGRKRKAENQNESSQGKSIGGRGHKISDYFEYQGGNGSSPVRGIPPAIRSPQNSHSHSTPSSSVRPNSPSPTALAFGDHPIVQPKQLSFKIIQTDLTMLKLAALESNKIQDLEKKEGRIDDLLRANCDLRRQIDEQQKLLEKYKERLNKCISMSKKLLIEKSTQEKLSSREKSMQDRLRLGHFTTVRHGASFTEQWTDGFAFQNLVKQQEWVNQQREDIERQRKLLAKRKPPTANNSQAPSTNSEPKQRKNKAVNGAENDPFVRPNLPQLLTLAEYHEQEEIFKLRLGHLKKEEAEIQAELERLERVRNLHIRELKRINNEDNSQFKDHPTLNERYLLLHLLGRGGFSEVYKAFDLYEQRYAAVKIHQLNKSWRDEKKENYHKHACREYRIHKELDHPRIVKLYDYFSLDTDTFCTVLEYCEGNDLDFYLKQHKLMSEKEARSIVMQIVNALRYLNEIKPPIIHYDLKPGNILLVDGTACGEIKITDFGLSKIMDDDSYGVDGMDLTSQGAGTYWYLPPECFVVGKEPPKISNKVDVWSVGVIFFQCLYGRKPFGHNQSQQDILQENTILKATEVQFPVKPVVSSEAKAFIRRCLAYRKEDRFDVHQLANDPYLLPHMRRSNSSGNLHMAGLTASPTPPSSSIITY
Nature of the series: Inhibition of TLK1 (unknown origin) at 1 uM by Ambit Kinomescan binding assay relative to control.

In series [5] the target is Activated CDC42 kinase 1 (Homo sapiens) (UniProt Q07912). In words: Inhibition of ACK Lys1 labeling site in human A-375 cells at 0.5 uM by KiNativ Profiling analysis relative to control. The class given is cell-based.
For series [6], the target named is Serine/threonine-protein kinase MARK1 (Homo sapiens) (UniProt Q9P0L2). In words: Inhibition of MARK1 Lys2 labeling site in human A-375 cells at 0.5 uM by KiNativ Profiling analysis relative to control. The class given is cell-based.
The nature of series [7]: Inhibition of KHS1 Lys1 labeling site in human A-375 cells at 0.5 uM by KiNativ Profiling analysis relative to control. To be noted: condition cancer.
Series [8] deals with Aurora kinase B (Homo sapiens) (UniProt Q96GD4). In words: Inhibition of AURKB (unknown origin) at 10 uM by Ambit Kinomescan binding assay.
Aurora kinase B (Homo sapiens), sequence (Q96GD4 whole entry, the tested form may be a part): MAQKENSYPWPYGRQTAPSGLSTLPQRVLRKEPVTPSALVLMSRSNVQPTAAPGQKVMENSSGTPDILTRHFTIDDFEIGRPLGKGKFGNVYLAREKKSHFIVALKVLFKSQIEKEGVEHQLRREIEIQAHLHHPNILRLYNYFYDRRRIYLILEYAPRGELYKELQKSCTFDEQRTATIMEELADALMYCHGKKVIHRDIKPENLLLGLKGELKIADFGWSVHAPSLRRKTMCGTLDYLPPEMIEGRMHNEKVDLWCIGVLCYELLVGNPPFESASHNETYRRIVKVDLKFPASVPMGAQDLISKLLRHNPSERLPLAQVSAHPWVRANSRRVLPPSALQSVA
The target of series [9] is Ribosomal protein S6 kinase alpha-3 (Homo sapiens) (UniProt P51812). Nature of the series: Inhibition of RSK2 Domain 1 ACT labeling site harbouring LTDFGLSKESIDHEKK in human Huh-7 cells at 10 uM by KiNativ Profiling analysis relative to control. The class given is cell-based.
Series [10] concerns eIF-2-alpha kinase GCN2 (Homo sapiens), Q9P2K8 [S808G]. Nature of the series: Inhibition of GCN2 kinase domain S808G mutant (unknown origin) at 10 uM by Ambit Kinomescan binding assay.
The nature of series [11]: Cmax in Swiss albino mouse at 1 mg/kg, iv measured upto 24 hrs by LC/MS/MS analysis. The class given is ADME, organism-based. Particulars: in vivo. An outline of the steps:
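Male Swiss albino mice. […] Blood was taken into K2EDTA from three mice per time point, from 0 to 24 h. Plasma was precipitated with acetonitrile and analysed by LC/MS/MS (LLOQ 1.138 ng/mL).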

Series [12] concerns the target Tyrosine-protein kinase Fer (Homo sapiens, UniProt P16591). Nature of the series: Inhibition of FER Lys1 labeling site harbouring DKTSVAVKTCKEDLPQELK in human A-375 cells at 0.05 uM by KiNativ Profiling analysis relative to control. The class given is cell-based.
For series [13], the target named is Receptor-interacting serine/threonine-protein kinase 1 (Homo sapiens) (UniProt Q13546). Nature of the series: Inhibition of RIPK1 (unknown origin) at 10 uM by Ambit Kinomescan binding assay relative to control; values are per cent of control.
Receptor-interacting serine/threonine-protein kinase 1 (Homo sapiens), sequence (Q13546 whole entry, the tested form may be a part): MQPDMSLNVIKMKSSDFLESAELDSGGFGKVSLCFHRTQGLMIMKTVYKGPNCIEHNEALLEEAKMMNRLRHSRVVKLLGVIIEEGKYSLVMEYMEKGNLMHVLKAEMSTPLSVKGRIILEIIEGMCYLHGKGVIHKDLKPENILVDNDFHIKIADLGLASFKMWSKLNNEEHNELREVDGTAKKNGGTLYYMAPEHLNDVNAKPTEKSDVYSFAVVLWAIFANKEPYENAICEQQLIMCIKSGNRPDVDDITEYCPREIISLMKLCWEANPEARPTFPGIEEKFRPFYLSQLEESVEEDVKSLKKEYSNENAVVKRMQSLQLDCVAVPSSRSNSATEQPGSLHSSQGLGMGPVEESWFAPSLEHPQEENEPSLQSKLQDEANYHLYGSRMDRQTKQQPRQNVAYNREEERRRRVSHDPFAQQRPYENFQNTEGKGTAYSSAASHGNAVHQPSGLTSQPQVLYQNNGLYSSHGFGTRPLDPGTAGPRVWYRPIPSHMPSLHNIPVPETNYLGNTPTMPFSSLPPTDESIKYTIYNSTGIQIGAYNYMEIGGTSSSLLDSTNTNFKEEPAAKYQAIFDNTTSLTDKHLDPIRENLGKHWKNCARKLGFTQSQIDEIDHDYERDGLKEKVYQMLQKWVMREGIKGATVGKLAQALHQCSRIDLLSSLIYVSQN
The target in series [14] is Phosphatidylinositol 4-phosphate 3-kinase C2 domain-containing subunit beta (Homo sapiens) (UniProt O00750). In words: Inhibition of PIK3C2B (unknown origin) at 10 uM by Ambit Kinomescan binding assay.
Phosphatidylinositol 4-phosphate 3-kinase C2 domain-containing subunit beta (Homo sapiens), sequence (O00750 whole entry, the tested form may be a part): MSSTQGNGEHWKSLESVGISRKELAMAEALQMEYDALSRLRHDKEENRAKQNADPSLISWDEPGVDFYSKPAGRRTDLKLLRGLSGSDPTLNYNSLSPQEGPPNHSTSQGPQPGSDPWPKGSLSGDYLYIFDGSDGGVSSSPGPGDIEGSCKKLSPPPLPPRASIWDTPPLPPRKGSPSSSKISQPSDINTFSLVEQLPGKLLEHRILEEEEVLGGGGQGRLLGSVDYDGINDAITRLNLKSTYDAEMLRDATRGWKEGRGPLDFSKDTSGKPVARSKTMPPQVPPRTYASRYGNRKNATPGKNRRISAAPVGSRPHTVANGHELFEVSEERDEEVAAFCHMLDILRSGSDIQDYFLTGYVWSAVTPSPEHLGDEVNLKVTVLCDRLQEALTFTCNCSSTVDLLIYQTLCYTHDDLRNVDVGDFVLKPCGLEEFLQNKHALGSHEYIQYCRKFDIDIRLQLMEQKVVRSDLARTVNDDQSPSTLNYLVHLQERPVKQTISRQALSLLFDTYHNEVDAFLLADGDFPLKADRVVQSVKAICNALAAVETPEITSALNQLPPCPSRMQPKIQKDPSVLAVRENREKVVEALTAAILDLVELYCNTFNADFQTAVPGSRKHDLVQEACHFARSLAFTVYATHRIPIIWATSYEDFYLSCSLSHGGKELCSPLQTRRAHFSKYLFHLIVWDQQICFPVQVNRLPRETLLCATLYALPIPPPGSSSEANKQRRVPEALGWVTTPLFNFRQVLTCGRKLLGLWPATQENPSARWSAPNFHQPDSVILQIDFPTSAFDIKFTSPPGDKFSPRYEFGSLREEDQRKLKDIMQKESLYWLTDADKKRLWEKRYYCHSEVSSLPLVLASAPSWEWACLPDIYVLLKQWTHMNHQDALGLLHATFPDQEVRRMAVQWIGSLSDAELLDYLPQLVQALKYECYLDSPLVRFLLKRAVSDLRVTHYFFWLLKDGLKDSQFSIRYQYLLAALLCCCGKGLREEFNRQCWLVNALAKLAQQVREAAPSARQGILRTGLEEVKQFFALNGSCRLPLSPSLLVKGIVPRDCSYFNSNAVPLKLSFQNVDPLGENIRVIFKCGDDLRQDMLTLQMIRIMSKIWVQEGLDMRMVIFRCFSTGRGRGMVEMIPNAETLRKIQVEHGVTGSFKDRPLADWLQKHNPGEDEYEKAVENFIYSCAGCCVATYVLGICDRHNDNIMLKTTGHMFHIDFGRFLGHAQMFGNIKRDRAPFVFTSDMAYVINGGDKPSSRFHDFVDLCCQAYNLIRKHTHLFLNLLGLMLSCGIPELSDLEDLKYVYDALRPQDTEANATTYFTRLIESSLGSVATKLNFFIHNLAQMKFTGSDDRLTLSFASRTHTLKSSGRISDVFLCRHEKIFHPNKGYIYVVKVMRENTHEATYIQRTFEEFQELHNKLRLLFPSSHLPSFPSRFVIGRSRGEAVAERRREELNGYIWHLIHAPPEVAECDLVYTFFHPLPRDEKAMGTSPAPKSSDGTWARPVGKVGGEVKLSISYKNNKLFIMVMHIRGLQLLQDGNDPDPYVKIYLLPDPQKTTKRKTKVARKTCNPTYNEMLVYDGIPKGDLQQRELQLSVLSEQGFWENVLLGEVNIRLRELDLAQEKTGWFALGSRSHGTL
The target in series [15] is Tyrosine-protein kinase ABL1 (Homo sapiens, UniProt P00519). Nature of the series: Inhibition of ABL Lys1 labeling site in human A-375 cells at 5 uM by KiNativ Profiling analysis relative to control. The class given is cell-based.
Series [16] concerns the target Ephrin type-A receptor 6 (Homo sapiens) (UniProt Q9UF33). Nature of the series: Inhibition of EPHA6 (unknown origin) at 10 uM by Ambit Kinomescan binding assay.
Series [17] has as its target Calcium/calmodulin-dependent protein kinase type II subunit delta (Homo sapiens) (UniProt Q13557). In words: Inhibition of CAMK2D (unknown origin) at 10 uM by Ambit Kinomescan binding assay.
The target of series [18] is DNA-dependent protein kinase catalytic subunit (Homo sapiens) (UniProt P78527). Nature of the series: Inhibition of PRKDC ATP labeling site harbouring KGGSWIQEINVAEK in human Huh-7 cells at 1 uM by KiNativ Profiling analysis relative to control. The class given is cell-based.
Series [19] has as its target Tyrosine-protein kinase TXK (Homo sapiens) (UniProt P42681). Nature of the series: Inhibition of TXK (unknown origin) at 10 uM by Ambit Kinomescan binding assay relative to control; values are per cent of control.
Series [20] deals with Mitogen-activated protein kinase 14 (Homo sapiens, UniProt Q16539). In words: Inhibition of p38alpha Lys2 labeling site in human Huh-7 cells at 1 uM by KiNativ Profiling analysis relative to control. The class given is cell-based.
Mitogen-activated protein kinase 14, sequence (Q16539 whole entry): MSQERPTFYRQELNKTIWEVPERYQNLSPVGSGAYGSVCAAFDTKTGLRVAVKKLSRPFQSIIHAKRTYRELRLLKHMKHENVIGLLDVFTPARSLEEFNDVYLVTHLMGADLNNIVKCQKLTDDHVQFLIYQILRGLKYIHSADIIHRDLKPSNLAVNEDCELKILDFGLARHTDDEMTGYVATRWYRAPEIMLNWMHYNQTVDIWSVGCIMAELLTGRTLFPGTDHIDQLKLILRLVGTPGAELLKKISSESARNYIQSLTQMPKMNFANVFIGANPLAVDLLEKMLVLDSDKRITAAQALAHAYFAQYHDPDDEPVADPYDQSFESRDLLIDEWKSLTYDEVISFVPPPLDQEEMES
Series [21] addresses Focal adhesion kinase 1 (Homo sapiens) (UniProt Q05397). Nature of the series: Inhibition of FAK Lys1 labeling site in human Huh-7 cell lysate at 1 uM by KiNativ Profiling analysis relative to control. The class given is subcellular.
In series [22] the target is Serine/threonine-protein kinase Nek7 (Homo sapiens) (UniProt Q8TDX7). Nature of the series: Inhibition of NEK7 Lys2 labeling site harbouring DIKPANVFITATGVVK in human Huh-7 cell lysate at 1 uM by KiNativ Profiling analysis relative to control. The format is subcellular.
For series [23], the target named is Protein kinase C beta type (Homo sapiens) (UniProt P05771). Nature of the series: Inhibition of PKCb Lys2 labeling site in human Huh-7 cell lysate at 1 uM by KiNativ Profiling analysis relative to control. The class given is subcellular.
Protein kinase C beta type (Homo sapiens), sequence (P05771 2-671 limits assumed): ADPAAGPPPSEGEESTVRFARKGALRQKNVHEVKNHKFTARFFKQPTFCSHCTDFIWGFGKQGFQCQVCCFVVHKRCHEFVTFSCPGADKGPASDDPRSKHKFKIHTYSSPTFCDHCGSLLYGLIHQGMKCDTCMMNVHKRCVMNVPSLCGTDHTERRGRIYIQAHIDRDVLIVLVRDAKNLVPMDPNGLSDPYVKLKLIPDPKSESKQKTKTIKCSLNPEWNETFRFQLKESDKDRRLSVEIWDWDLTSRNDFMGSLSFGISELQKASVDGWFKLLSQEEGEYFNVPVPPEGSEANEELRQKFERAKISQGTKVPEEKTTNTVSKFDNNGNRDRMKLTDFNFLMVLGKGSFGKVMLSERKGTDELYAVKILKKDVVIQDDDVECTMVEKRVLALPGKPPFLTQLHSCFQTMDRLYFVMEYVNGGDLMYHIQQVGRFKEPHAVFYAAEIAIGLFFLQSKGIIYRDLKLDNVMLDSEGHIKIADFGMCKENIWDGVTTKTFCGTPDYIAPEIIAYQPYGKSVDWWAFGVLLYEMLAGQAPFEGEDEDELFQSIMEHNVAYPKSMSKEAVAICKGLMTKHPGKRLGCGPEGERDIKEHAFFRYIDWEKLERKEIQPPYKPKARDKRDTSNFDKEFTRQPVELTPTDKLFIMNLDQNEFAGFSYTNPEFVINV

Serine/threonine-protein kinase 16 (Homo sapiens), sequence (O75716 whole entry): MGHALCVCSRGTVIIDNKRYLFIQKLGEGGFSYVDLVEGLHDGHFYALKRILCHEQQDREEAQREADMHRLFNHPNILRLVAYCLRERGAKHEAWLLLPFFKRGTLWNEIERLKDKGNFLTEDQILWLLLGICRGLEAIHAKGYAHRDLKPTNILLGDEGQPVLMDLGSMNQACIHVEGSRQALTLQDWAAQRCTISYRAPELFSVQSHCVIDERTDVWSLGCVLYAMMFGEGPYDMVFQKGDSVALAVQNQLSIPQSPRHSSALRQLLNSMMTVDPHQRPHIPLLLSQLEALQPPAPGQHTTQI
Focal adhesion kinase 1 (Homo sapiens), sequence (Q05397 2-1052 limits assumed): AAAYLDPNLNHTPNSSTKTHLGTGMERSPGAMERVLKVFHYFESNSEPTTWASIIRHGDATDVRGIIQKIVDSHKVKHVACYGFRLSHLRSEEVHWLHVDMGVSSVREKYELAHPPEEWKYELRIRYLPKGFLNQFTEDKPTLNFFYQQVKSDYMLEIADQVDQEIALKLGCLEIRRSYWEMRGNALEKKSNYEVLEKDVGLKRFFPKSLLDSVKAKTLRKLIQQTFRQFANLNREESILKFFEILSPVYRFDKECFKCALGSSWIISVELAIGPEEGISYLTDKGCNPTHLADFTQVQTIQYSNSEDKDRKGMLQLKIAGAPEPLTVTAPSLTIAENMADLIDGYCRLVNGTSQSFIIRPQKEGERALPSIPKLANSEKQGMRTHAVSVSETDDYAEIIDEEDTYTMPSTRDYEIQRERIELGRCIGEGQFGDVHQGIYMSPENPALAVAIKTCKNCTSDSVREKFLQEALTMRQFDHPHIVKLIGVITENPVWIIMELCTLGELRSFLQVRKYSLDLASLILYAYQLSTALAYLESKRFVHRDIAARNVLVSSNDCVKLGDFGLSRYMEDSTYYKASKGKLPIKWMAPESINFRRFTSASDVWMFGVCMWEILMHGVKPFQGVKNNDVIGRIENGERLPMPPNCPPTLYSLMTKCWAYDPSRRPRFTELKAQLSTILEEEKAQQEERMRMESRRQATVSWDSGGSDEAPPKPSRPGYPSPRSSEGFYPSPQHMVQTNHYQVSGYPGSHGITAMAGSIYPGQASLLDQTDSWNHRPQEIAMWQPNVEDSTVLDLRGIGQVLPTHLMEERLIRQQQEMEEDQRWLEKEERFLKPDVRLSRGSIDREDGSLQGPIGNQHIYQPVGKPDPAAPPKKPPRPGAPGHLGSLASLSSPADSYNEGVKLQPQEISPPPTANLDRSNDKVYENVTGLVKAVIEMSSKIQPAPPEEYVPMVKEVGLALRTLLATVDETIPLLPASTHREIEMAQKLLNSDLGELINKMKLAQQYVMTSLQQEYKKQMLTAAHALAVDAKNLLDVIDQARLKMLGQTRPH

As for `CCN1CCN(Cc2ccc(NC(=O)c3ccc(C)c(/C=C/c4cnc5[nH]ccc5c4OC)c3)cc2C(F)(F)F)CC1`, the inhibition in [1] was found to be 100%; in series [2] it was 17.7%; in series [3] it was 100%; in [4] it was 79%; in [5], 35.2%; in [6] it was 2.2%. In series [7], the inhibition at 0.5 µM turned out to be 53.7%.

For the compound `CCN1CCN(Cc2ccc(NC(=O)c3ccc(C)c(Oc4ccnc5[nH]ccc45)c3)cc2C(F)(F)F)CC1`, the inhibition entry in series [8], in series [10], in series [14], in [16] and in series [17] was “inactive” each time. Moreover, the inhibition is -8% in [9], 62.8% in [12], 86.8% in [15] and 0.9% in series [18]. For the same compound, the Cmax in [11] was determined as 396 ng/mL. For the same compound, the figures for the residual activity in [13] and in series [19] were 0% and 12%, respectively.

As for `CNc1cc(Oc2cc(C(=O)Nc3cc(N4CCN(C)CC4)cc(C(F)(F)F)c3)ccc2C)ncn1`, the inhibition in series [20] was 22.6%; in [21] it was 3.3%; in series [22], -5%; in [23] it was -1.2%.
